Experimental data published in ChEMBL document CHEMBL2385003, “Oleuropein protects against dextran sodium sulfate-induced chronic colitis in mice” (J Nat Prod, 2013).
Activity calls are given as the source filed them. No cut-off for these calls is given here.

Assays:
IEC-18 [1] = experiment: Inhibition of LPS-induced p38 MAPK phosphorylation in rat IEC-18 cells at 10 uM incubated for 1 hr prior to LPS challenge measured after 30 mins by Western blot analysis; type: cell-based
Method in brief: (§1)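 IEC-18 rat intestinal epithelial cells were seeded at 2.5 × 10^5 cells/mL in DMEM (4.5 g/L glucose, 5% FBS) at 37 °C and 5% CO2. After 24 h the medium was switched to 0.5% FBS. Cells were pretreated with compound for 1 h, then stimulated with LPS 1 μg/mL: 30 min for phospho-p38 and 24 h for COX-2. Cytosolic protein (25 μg) was run on Western blots. Each result is the mean of at least three independent experiments.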

IEC-18 [2] = experiment: Inhibition of p38 MAPK-induced COX-2 expression in rat IEC-18 cells at 10 uM incubated for 1 hr prior to LPS challenge measured after 24 hrs by Western blot analysis; type: cell-based; method in brief: as §1
[3] = Antiproliferative activity against rat IEC-18 cells at 10 uM after 24 hrs by MTT assay; type: cell-based; settings: iec-18, 24 h
[4] = Wound healing activity in rat IEC-18 cells assessed as reduction of cell migration at 10 uM after 24 hrs relative to control; type: functional; design: scale not given: the % may be the effect or the level left
Method in brief: (§2)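 Confluent IEC-18 cells (from 2.5 × 10^5 cells/mL seeding) were moved to 0.5% FBS DMEM and scraped. They were then treated with test substance at 10 and 100 μM, or dexamethasone 10 μM. Migration was counted blind as cells crossing the wound border in a defined area from 0 to 24 h, using photomicrographs at 200×. n = 10.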

[5] = Wound healing activity in rat IEC-18 cells assessed as induction of wound closure at 100 uM after 24 hrs relative to dexamethasone; type: functional; method in brief: as §2
[6] = Wound healing activity in rat IEC-18 cells assessed as induction of wound closure at 10 uM after 24 hrs relative to dexamethasone; type: functional; method in brief: as §2
[7] = Antiproliferative activity against rat IEC-18 cells at 10 to 100 uM after 24 hrs by MTT assay; type: cell-based; settings: iec-18, 24 h
Method in brief: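 IEC-18 rat epithelial cells (passages 18–22) were seeded at 2.5 × 10^5 cells/mL in DMEM (4.5 g/L glucose, 5% FBS). After 24 h the medium was switched to 0.5% FBS and test substance was added at 10 and 100 μM, with dexamethasone 10 μM as reference. Proliferation was read by MTT at 24 h. n = 10.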

IEC-18 [8] = experiment: Inhibition of LPS-induced p38 MAPK phosphorylation in rat IEC-18 cells at 100 uM incubated for 1 hr prior to LPS challenge measured after 30 mins by Western blot analysis; type: cell-based
Method in brief: (§3)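 IEC-18 cells were seeded at 2.5 × 10^5 cells/mL in DMEM with 5% FBS; after 24 h the medium was switched to 0.5% FBS. Cells were pretreated 1 h with test substance at 100 μM (SB 203580 10 μM as reference), then given LPS 1 μg/mL. Phospho-p38 was read at 30 min and COX-2 at 24 h by Western blot (25 μg protein, 1:1000 antibodies, β-actin normalized). n = 6.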

IEC-18 [9] = experiment: Inhibition of p38 MAPK-induced COX-2 expression in rat IEC-18 cells at 100 uM incubated for 1 hr prior to LPS challenge measured after 24 hrs by Western blot analysis; type: cell-based; method in brief: as §3
Mus musculus [10] = experiment: Antiinflammatory activity in C57BL/6 mouse DSS-induced chronic colitis model assessed as effect on NFkappaB pathway in colon at 500 mg/kg/day administered through diet for total of 4 weeks for alternative weeks with water measured after 56 days by Western blot analysis; type: functional, organism-based
Mus musculus [11] = experiment: (§4) Antiinflammatory activity in C57BL/6 mouse DSS-induced chronic colitis model assessed as downregulation of p38 MAPK phosphorylation in colon at 500 mg/kg/day administered through diet for 4 weeks measured after 56 days by Western blot analysis relative to DSS-treated mouse; type: functional
Mus musculus [12] = experiment: as §4, with “iNOS expression” for “p38 MAPK phosphorylation”, “for total of” for “for”, “weeks for alternative weeks with water” for “weeks”; type: functional
Mus musculus [13] = experiment: as §4, with “COX-2 expression” for “p38 MAPK phosphorylation”, “for total of” for “for”, “weeks for alternative weeks with water” for “weeks”; type: functional
Mus musculus [14] = experiment: (§5) Antiinflammatory activity in C57BL/6 mouse DSS-induced chronic colitis model assessed as induction of IL-10 production in colon at 500 mg/kg/day administered through diet for total of 4 weeks for alternative weeks with water measured after 56 days by ELISA relative to DSS-treated mouse; type: functional; settings: C57BL/6, Colon
Method in brief: (§6)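 Mice were female C57BL/6 on the chronic DSS schedule: 1% DSS in cycles 1–2, 2% in cycles 3–4, each cycle 7 days DSS then 7 days water. Diet carried 0.25% test substance for 56 days. Colon powder was suspended 20% w/v in PBS/0.1% NP-40, sonicated and spun at 20000g. IL-6, IL-1β and IL-10 were measured in supernatants by ELISA as pg/mL per mg protein. Mean ± SEM, n = 7.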

Mus musculus [15] = experiment: Antiinflammatory activity in C57BL/6 mouse DSS-induced chronic colitis model assessed as inhibition of IL-1beta production in colon at 500 mg/kg/day administered through diet for total of 4 weeks for alternative weeks with water measured after 56 days by ELISA relative to DSS-treated mouse; type: functional; settings: C57BL/6, Colon; method in brief: as §6
Mus musculus [16] = experiment: Antiinflammatory activity in C57BL/6 mouse DSS-induced chronic colitis model assessed as inhibition of IL-6 production in colon at 500 mg/kg/day administered through diet for total of 4 weeks for alternative weeks with water measured after 56 days by ELISA relative to DSS-treated mouse; type: functional; settings: C57BL/6, Colon; method in brief: as §6
Mus musculus [17] = experiment: as §5, with “decrease in eosinophil peroxidase activity measured reduction” for “induction”, “eosinophil accumulation” for “IL-10 production”, “spectrophotometric analysis” for “ELISA”; type: functional; design: scale not given: the % may be the effect or the level left
Method in brief: (§7)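 Female C57BL/6 mice, 6−8 weeks, 18−20 g. Four DSS cycles in drinking water (1% in cycles 1–2, 2% in cycles 3–4; each 7 days DSS, then 7 days water). Diet held 0.25% test substance (about 500 mg/kg/day). Colons taken at day 56 and homogenized in 80 mM phosphate pH 5.4 with 0.5% HTAB. MPO read with TMB/H2O2, 37 °C 3 min, 630 nm. EPO read with o-phenylenediamine/H2O2, 2 min room temperature, 490 nm. NAG read with 4-nitrophenyl N-acetyl-β-D-glucosaminide, 37 °C 5 min, 405 nm. Mean ± SEM, n = 7.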

Mus musculus [18] = experiment: as §5, with “decrease in N-acetylglucosaminidase activity measured reduction” for “induction”, “macrophage accumulation” for “IL-10 production”, “spectrophotometric analysis” for “ELISA”; type: functional; design: scale not given: the % may be the effect or the level left; method in brief: as §7
Mus musculus [19] = experiment: as §5, with “decrease in myeloperoxidase activity measured reduction” for “induction”, “neutrophil accumulation” for “IL-10 production”, “spectrophotometric analysis” for “ELISA”; type: functional; design: scale not given: the % may be the effect or the level left; method in brief: as §7
Mus musculus [20] = experiment: Antiinflammatory activity in C57BL/6 mouse DSS-induced chronic colitis model assessed as reduction of stool consistency at 500 mg/kg/day administered through diet for total of 4 weeks for alternative weeks with water measured after 56 days; type: functional, organism-based
Method in brief: (§8)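 Mice and schedule as in the chronic DSS model: four 7-day DSS cycles (1%, 1%, 2%, 2%), each followed by 7 days water, with a diet containing 0.25% test substance. At day 56, stool consistency (normal, loose, diarrhea) and gross rectal bleeding (visible fecal blood, anal examination) were scored within the DAI. n = 10.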

Mus musculus [21] = experiment: Antiinflammatory activity in C57BL/6 mouse DSS-induced chronic colitis model assessed as reduction of rectal bleeding at 500 mg/kg/day administered through diet for total of 4 weeks for alternative weeks with water measured after 56 days; type: functional, organism-based; method in brief: as §8
Mus musculus [22] = experiment: Antiinflammatory activity in C57BL/6 mouse DSS-induced chronic colitis model assessed as reduction of edema at 500 mg/kg/day administered through diet for total of 4 weeks for alternative weeks with water measured after 56 days by hematoxylin-eosin staining; type: functional, organism-based
Mus musculus [23] = experiment: Antiinflammatory activity in C57BL/6 mouse DSS-induced chronic colitis model assessed as reduction of mucosal injury at 500 mg/kg/day administered through diet for total of 4 weeks for alternative weeks with water measured after 56 days by hematoxylin-eosin staining; type: functional, organism-based
Mus musculus [24] = experiment: Antiinflammatory activity in C57BL/6 mouse DSS-induced chronic colitis model assessed as leukocyte infiltration into mucosal tissue at 500 mg/kg/day administered through diet for total of 4 weeks for alternative weeks with water measured after 56 days by hematoxylin-eosin staining; type: functional, organism-based
Mus musculus [25] = experiment: Antiinflammatory activity in C57BL/6 mouse DSS-induced chronic colitis model assessed as reduction of colon weight to length ratio at 500 mg/kg/day administered through diet for total of 4 weeks for alternative weeks with water measured after 56 days; type: functional, organism-based
Method in brief: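 Female C57BL/6 mice received four DSS cycles: 7 days DSS in drinking water (1%, then 2% in cycles 3–4) followed by 7 days water. Diet contained 0.25% test substance, about 500 mg/kg/day. At day 56, colons were removed, rinsed in cold PBS, blotted, weighed and measured to give weight/length (mg/cm). n = 10.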

Mus musculus [26] = experiment: Antiinflammatory activity in C57BL/6 mouse DSS-induced chronic colitis model assessed as prevention of body weight loss at 500 mg/kg/day administered through diet for total of 4 weeks for alternative weeks with water measured after 56 days; type: functional, organism-based
Mus musculus [27] = experiment: Antiinflammatory activity in C57BL/6 mouse DSS-induced chronic colitis model assessed as decrease in severity of progressive chronic injury at 500 mg/kg/day administered through diet for total of 4 weeks for alternative weeks with water measured after 56 days; type: functional, organism-based
Mus musculus [28] = experiment: Toxicity in C57BL/6 mouse assessed as effect on viability at 500 mg/kg/day administered through diet for total of 4 weeks for alternative weeks with water measured after 56 days; type: organism-based; settings: in vivo, 1344 h
Mus musculus [29] = experiment: Antiinflammatory activity in C57BL/6 mouse DSS-induced chronic colitis model assessed as up regulation of annexin A1 mRNA expression in colon at 500 mg/kg/day administered through diet for total of 4 weeks for alternative weeks with water measured after 56 days by RT-PCR analysis relative to DSS-treated control; type: functional
Method in brief: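 Female C57BL/6 mice (6−8 weeks, 18−20 g) got four cycles of 7 days DSS in drinking water (1% cycles 1–2, 2% cycles 3–4) then 7 days water, with diet at 0.25% test agent throughout. Colons were taken at day 56. cDNA from 500 ng RNA was amplified with annexin A1 primers (25 cycles: 94/60/72 °C, 1 min each) and run on 2% agarose gel.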

C[S+]([O-])c1ccc(-c2nc(-c3ccc(F)cc3)c(-c3ccncc3)[nH]2)cc1 (centres undefined)
inhibition (IEC-18 [1]): Active
inhibition (IEC-18 [2]): 70%

C[C@@H]1C[C@H]2[C@@H]3CCC4=CC(=O)C=C[C@]4(C)[C@@]3(F)[C@@H](O)C[C@]2(C)[C@@]1(O)C(=O)CO [DEXAMETHASONE]
Activity [3]: Non-toxic
Activity [4]: 20%

C/C=C1/[C@H](O[C@@H]2O[C@H](CO)[C@@H](O)[C@H](O)[C@H]2O)OC=C(C(=O)OC)[C@H]1CC(=O)OCCc1ccc(O)c(O)c1 [OLEUROPEIN]
Activity [5]: 80%
Activity [6]: 57%
Activity [7]: Non-toxic
inhibition (IEC-18 [8]): Active
inhibition (IEC-18 [9]): 83%
Activity (Mus musculus [10]): inactive
Activity (Mus musculus [11]): <=65%
Activity (Mus musculus [12]): 58%
Activity (Mus musculus [13]): 68%
induction in vivo at 500 mg/kg/day (Mus musculus [14]): 34%
inhibition in vivo at 500 mg/kg/day (Mus musculus [15]): 25%
inhibition in vivo at 500 mg/kg/day (Mus musculus [16]): 37%
Activity (Mus musculus [17]): 46%
Activity (Mus musculus [18]): 42%
Activity (Mus musculus [19]): 36%
Activity (Mus musculus [20]): Active
Activity (Mus musculus [21]): Active
Activity (Mus musculus [22]): Active
Activity (Mus musculus [23]): Active
Activity (Mus musculus [24]): Active
Activity (Mus musculus [25]): Active
Activity (Mus musculus [26]): Active
Activity (Mus musculus [27]): Active
Activity (Mus musculus [28]): Non-toxic
fold change (FC) (Mus musculus [29]): 46
